Measurements taken from ChEMBL document CHEMBL1138354, “2-(2'-((dimethylamino)methyl)-4'-(fluoroalkoxy)-phenylthio)benzenamine derivatives as serotonin transporter imaging agents” (J Med Chem, 2007).

Assays:
Nucleic Acid [1] = experiment: Ratio of drug level in cortex to cerebellum in rat after 360 mins; assay type: ADME, tissue-based; settings: in vivo, 6 h
Liver [2] = experiment: Biodistribution in iv dosed rat liver after 30 mins; assay type: ADME, organism-based; settings: in vivo, 0.5 h
Procedure, shortened: (§1)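 [18F]-labeled tracer was given to rats under isoflurane anesthesia: 0.2 ml sterile water with 1 mg/mL BSA and 10–100 μCi, into the femoral vein. Three rats per group. Animals were killed by cervical dislocation under anesthesia at the stated time. Organs were removed, weighed and counted. Uptake was calculated as percent dose against a 1% aliquot of the injected dose counted alongside.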

Nucleic Acid [3] = experiment: Ratio of drug level in hypothalamus to cerebellum in rat after 360 mins; assay type: ADME, tissue-based; settings: in vivo, 6 h
Heart = experiment: Biodistribution in iv dosed rat heart after 360 mins; assay type: ADME, organism-based; settings: in vivo, 6 h; procedure, shortened: as §1
Nucleic Acid [4] = experiment: Ratio of drug level in cortex to cerebellum in rat assessed as radioactivity after 120 mins; assay type: ADME, tissue-based; settings: in vivo, 2 h
Procedure, shortened: (§2)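 Groups of three normal rats under isoflurane received the [18F] tracer (10–100 μCi in 0.2 ml sterile water containing 1 mg/mL BSA) into the femoral vein. They were killed by cervical dislocation under anesthesia at the stated time. Cortex, striatum, hippocampus, hypothalamus and cerebellum were dissected, weighed and gamma-counted. %dose/g was set against a 100-fold diluted dose aliquot, and each region was divided by cerebellum.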

Bone [5] = experiment: Biodistribution in iv dosed rat bone after 360 mins; assay type: ADME, organism-based, Bone element; settings: in vivo, 6 h; procedure, shortened: as §1
Nucleic Acid [6] = experiment: Ratio of drug level in striatum to cerebellum in rat after 360 mins; assay type: ADME, tissue-based; settings: in vivo, 6 h
Nucleic Acid [7] = experiment: Ratio of drug level in hippocampus to cerebellum in rat after 360 mins; assay type: ADME, tissue-based; settings: in vivo, 6 h
Spleen [8] = experiment: Biodistribution in iv dosed rat spleen after 120 mins; assay type: ADME, organism-based; settings: in vivo, 2 h
Procedure, shortened: (§3)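 Rats, 3 per group, under isoflurane. ¹⁸F tracer (10–100 μCi) in 0.2 ml sterile water with 1 mg/mL BSA injected into the femoral vein. Killed by cervical dislocation under anesthesia at the stated time. Organs removed, weighed and counted. % dose/organ calculated against counts of a 1% diluted aliquot of the injected dose.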

Spleen [9] = experiment: Biodistribution in iv dosed rat spleen after 360 mins; assay type: ADME, organism-based; settings: in vivo, 6 h
Kidney [10] = experiment: Biodistribution in iv dosed rat kidney after 2 mins; assay type: ADME, organism-based; settings: in vivo; procedure, shortened: as §1
Nucleic Acid [11] = experiment: Ratio of drug level in hypothalamus to cerebellum in rat assessed as radioactivity after 240 mins; assay type: ADME, tissue-based; settings: in vivo, 4 h
Nucleic Acid [12] = experiment: Ratio of drug level in hippocampus to cerebellum in rat assessed as radioactivity after 30 mins; assay type: ADME, tissue-based; settings: in vivo, 0.5 h; procedure, shortened: as §2
Zone of skin [13] = experiment: Biodistribution in iv dosed rat skin after 30 mins; assay type: ADME, organism-based; settings: in vivo, 0.5 h; procedure, shortened: as §3
Muscle tissue = experiment: Biodistribution in iv dosed rat muscle after 360 mins; assay type: ADME, organism-based; settings: in vivo, 6 h; procedure, shortened: as §1
Liver [14] = experiment: Biodistribution in iv dosed rat liver after 360 mins; assay type: ADME, organism-based; settings: in vivo, 6 h; procedure, shortened: as §1
Nucleic Acid [15] = experiment: Ratio of drug level in hippocampus to cerebellum in rat assessed as radioactivity after 2 mins; assay type: ADME, tissue-based; settings: in vivo
Striatum = experiment: Biodistribution in iv dosed rat striatum assessed as radioactivity after 60 mins; assay type: ADME, organism-based; settings: in vivo, 1 h
Brain [16] = experiment: Biodistribution in iv dosed rat brain after 240 mins; assay type: ADME, organism-based; settings: in vivo, 4 h; procedure, shortened: as §1
Kidney [17] = experiment: Biodistribution in iv dosed rat kidney after 360 mins; assay type: ADME, organism-based; settings: in vivo, 6 h; procedure, shortened: as §1
Brain [18] = experiment: Biodistribution in iv dosed rat brain after 2 mins; assay type: ADME, organism-based; settings: in vivo; procedure, shortened: as §1
Spleen [19] = experiment: Biodistribution in iv dosed rat spleen after 240 mins; assay type: ADME, organism-based; settings: in vivo, 4 h
Bone [20] = experiment: Biodistribution in iv dosed rat bone after 60 mins; assay type: ADME, organism-based, Bone element; settings: in vivo, 1 h; procedure, shortened: as §1
Lung = experiment: Biodistribution in iv dosed rat lung after 360 mins; assay type: ADME, organism-based; settings: in vivo, 6 h; procedure, shortened: as §1
Zone of skin [21] = experiment: Biodistribution in iv dosed rat skin after 360 mins; assay type: ADME, organism-based; settings: in vivo, 6 h
Cortex = experiment: Biodistribution in iv dosed rat cortex assessed as radioactivity after 240 mins; assay type: ADME, organism-based; settings: in vivo, 4 h
Procedure, shortened: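 Rats received the [18F] tracer under isoflurane anesthesia: 0.2 ml sterile water with 1 mg/mL BSA and 10–100 μCi, into the femoral vein. Three rats per group. After cervical dislocation under anesthesia, the cortex was dissected, weighed and gamma-counted. Percent dose/g was calculated against a 100-fold diluted aliquot of the injected dose.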

Brain [22] = experiment: Biodistribution in iv dosed rat brain after 360 mins; assay type: ADME, organism-based; settings: in vivo, 6 h; procedure, shortened: as §1
Blood = experiment: Biodistribution in iv dosed rat blood after 360 mins; assay type: ADME, organism-based; settings: in vivo, 6 h; procedure, shortened: as §1
Pancreas [23] = experiment: Biodistribution in iv dosed rat pancreas after 60 mins; assay type: ADME, organism-based; settings: in vivo, 1 h
Pancreas [24] = experiment: Biodistribution in iv dosed rat pancreas after 30 mins; assay type: ADME, organism-based; settings: in vivo, 0.5 h; procedure, shortened: as §3
Pancreas [25] = experiment: Biodistribution in iv dosed rat pancreas after 120 mins; assay type: ADME, organism-based; settings: in vivo, 2 h; procedure, shortened: as §1
Pancreas [26] = experiment: Biodistribution in iv dosed rat pancreas after 2 mins; assay type: ADME, organism-based; settings: in vivo
Pancreas [27] = experiment: Biodistribution in iv dosed rat pancreas after 240 mins; assay type: ADME, organism-based; settings: in vivo, 4 h

| Drug uptake (Liver [2]) [%ID] | Ratio (Nucleic Acid [4]) | Drug uptake (Spleen [8]) [%ID] | Drug uptake (Kidney [10]) [%ID] | Ratio (Nucleic Acid [11]) | Ratio (Nucleic Acid [12]) | Drug uptake (Zone of skin [13]) [%ID] | Ratio (Nucleic Acid [15]) | Drug uptake (Striatum) [% ID/g] | Drug uptake (Brain [16]) [%ID] | Drug uptake (Brain [18]) [%ID] | Drug uptake (Spleen [19]) [%ID] | Drug uptake (Bone [20]) [%ID] | Drug uptake (Cortex) [% ID/g] | SMILES | further results |
| --- | --- | --- | --- | --- | --- | --- | --- | --- | --- | --- | --- | --- | --- | --- | --- |
| 4.58 | 2.9 | 0.54 | 5.33 | 4.26 | 1.63 | 7.06 | 0.88 | 1.27 | 1.57 | 2.05 | 0.39 | 8.53 | 0.82 | CN(C)Cc1cc(OCC[18F])ccc1Sc1ccc(Br)cc1N | Ratio (Nucleic Acid [1]): 3.2; Ratio (Nucleic Acid [3]): 4.32; Drug uptake (Heart): 0.13 %ID; Drug uptake (Bone [5]): 15.3 %ID; Ratio (Nucleic Acid [6]): 3.8; Ratio (Nucleic Acid [7]): 3.08; Drug uptake (Spleen [9]): 0.29 %ID; Drug uptake (Muscle tissue): 8.98 %ID; Drug uptake (Liver [14]): 1.86 %ID; Drug uptake (Kidney [17]): 1.13 %ID; Drug uptake (Lung): 1.89 %ID; Drug uptake (Zone of skin [21]): 6.52 %ID; Drug uptake (Brain [22]): 1.36 %ID; Drug uptake (Blood): 4.75 %ID |
| 4.24 | 4.6 | 0.26 | 7.93 | 6.58 | 2.59 | 8.66 | 1.19 | 0.7 | 0.18 | 1.84 | 0.09 | 4.87 | 0.07 | CN(C)Cc1cc(OCC[18F])ccc1Sc1ccccc1N | Drug uptake (Pancreas [23]): 0.19 %ID; Drug uptake (Pancreas [24]): 0.24 %ID; Drug uptake (Pancreas [25]): 0.08 %ID; Drug uptake (Pancreas [26]): 0.92 %ID; Drug uptake (Pancreas [27]): 0.04 %ID |
